In ChEMBL document CHEMBL1914319 (Bioorg Med Chem, 2011):

Legend:
HepG2 = assay: Antiproliferative activity against human HepG2 cells after 48 hrs by MTT assay; type: functional, cell-based; conditions: HepG2, 48 h
Method in brief: (§1)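 1×10^4 cells/well seeded and held 24 h at 37 °C, 5% CO2. Viability read after 48 h by MTT (4 h, 37 °C), DMSO solubilization, A570. Three independent experiments, mean ± SD.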

[1] = Antiproliferative activity against human SW1116 cells after 48 hrs by MTT assay; type: functional, cell-based; conditions: SW 1116, 48 h; method in brief: as §1
BGC-823 = assay: Antiproliferative activity against human BGC823 cells after 48 hrs by MTT assay; type: functional, cell-based; conditions: BGC-823, 48 h; method in brief: as §1
[2] = target: Telomerase reverse transcriptase (Homo sapiens, UniProt O14746); assay: Inhibition of telomerase in human SW1116 cells after 24 hrs by TRAP-PCR-ELISA assay; type: cell-based, SW 1116
Telomerase reverse transcriptase, sequence (O14746 whole entry): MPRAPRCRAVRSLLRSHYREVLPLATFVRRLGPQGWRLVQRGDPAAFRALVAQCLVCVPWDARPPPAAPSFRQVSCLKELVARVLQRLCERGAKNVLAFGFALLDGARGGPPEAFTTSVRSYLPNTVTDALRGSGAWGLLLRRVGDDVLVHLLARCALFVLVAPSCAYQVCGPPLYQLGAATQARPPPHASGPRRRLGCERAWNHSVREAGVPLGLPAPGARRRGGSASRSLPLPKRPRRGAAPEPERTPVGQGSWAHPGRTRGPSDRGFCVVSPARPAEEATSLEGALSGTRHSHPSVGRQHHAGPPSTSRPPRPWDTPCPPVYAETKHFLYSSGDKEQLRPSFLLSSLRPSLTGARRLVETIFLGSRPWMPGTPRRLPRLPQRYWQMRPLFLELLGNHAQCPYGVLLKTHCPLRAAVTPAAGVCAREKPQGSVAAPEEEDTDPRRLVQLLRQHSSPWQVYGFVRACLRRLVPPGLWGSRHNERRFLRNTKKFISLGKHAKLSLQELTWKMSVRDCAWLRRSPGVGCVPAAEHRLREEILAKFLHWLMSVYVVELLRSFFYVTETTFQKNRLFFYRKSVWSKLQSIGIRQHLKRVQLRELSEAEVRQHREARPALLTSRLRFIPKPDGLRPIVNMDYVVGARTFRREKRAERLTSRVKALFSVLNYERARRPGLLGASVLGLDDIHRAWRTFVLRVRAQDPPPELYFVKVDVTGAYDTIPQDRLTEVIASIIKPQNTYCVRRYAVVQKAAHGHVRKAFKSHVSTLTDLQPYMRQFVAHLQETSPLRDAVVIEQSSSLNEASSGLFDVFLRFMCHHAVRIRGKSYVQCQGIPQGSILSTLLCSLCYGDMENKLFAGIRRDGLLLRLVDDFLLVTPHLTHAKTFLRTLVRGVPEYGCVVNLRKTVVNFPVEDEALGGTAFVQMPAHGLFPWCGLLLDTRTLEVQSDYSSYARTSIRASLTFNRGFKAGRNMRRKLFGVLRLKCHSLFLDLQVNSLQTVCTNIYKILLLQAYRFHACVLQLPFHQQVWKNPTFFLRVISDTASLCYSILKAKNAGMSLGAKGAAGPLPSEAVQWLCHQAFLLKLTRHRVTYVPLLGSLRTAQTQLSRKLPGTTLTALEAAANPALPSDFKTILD
Method in brief: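 Cells kept in DMEM with 10% FBS, streptomycin and penicillin at 37 °C, 5% CO2. Lysed in RIPA on ice for 30 min, supernatant cleared at 12,000g. Extract used in a TRAP kit, 35 PCR cycles, ELISA read at 490 nm. Mean ± SD.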

HeLa = assay: Antiproliferative activity against human HeLa cells after 48 hrs by MTT assay; type: functional, cell-based; method in brief: as §1

SMILES	IC50 (HepG2) [µM]	IC50 [1] [µM]	IC50 (BGC-823) [µM]	IC50 [2] [µM]	IC50 (HeLa) [µM]
c1ccc(CSc2nnc(-c3ccc4c(c3)OCCO4)o2)cc1	32.1	31.5	33.6	8.21	40.3
Cc1cccc(CSc2nnc(-c3ccc4c(c3)OCCO4)o2)c1	33.4	27.2	31.2	3.26	32.8
O=[N+]([O-])c1ccc(CSc2nnc(-c3ccc4c(c3)OCCO4)o2)cc1	35.4	14.6	23	2.71	27.5
Fc1ccccc1CSc1nnc(-c2ccc3c(c2)OCCO3)o1	24	21.9	28.9	2.93	41.6
O=[N+]([O-])c1ccccc1CSc1nnc(-c2ccc3c(c2)OCCO3)o1	38.1	20.8	23.3	12.1	32.7
Cc1ccc(CSc2nnc(-c3ccc4c(c3)OCCO4)o2)cc1	41.9	32.5	31.6	5.04	45.4
Fc1ccc(CSc2nnc(-c3ccc4c(c3)OCCO4)o2)cc1	38	21.6	28.7	3.67	41.2
O=[N+]([O-])c1cccc(CSc2nnc(-c3ccc4c(c3)OCCO4)o2)c1	38.3	30.1	23.7	4.65	35.6
Clc1ccc(CSc2nnc(-c3ccc4c(c3)OCCO4)o2)cc1	28.8	28.4	22.6	2.91	28.5
Ic1ccc(CSc2nnc(-c3ccc4c(c3)OCCO4)o2)cc1	31.2	29.2	22.7	3.66	31.1
Cc1ccccc1CSc1nnc(-c2ccc3c(c2)OCCO3)o1	22	23.9	22.6	1.27	19
Brc1ccccc1CSc1nnc(-c2ccc3c(c2)OCCO3)o1	19.9	14.1	21.2	2.02	22.4
Brc1cccc(CSc2nnc(-c3ccc4c(c3)OCCO4)o2)c1	24.9	20.1	20.6	2.45	25.9
Brc1ccc(CSc2nnc(-c3ccc4c(c3)OCCO4)o2)cc1	8.54	24.5	22.2	1.66	23.6
Clc1ccccc1CSc1nnc(-c2ccc3c(c2)OCCO3)o1	22.6	29.5	22.5	5.89	36.8
Clc1cccc(CSc2nnc(-c3ccc4c(c3)OCCO4)o2)c1	33.4	25.2	26.9	2.34	31.8
Fc1cccc(F)c1CSc1nnc(-c2ccc3c(c2)OCCO3)o1	41.6	36.3	36.1	15.8	43.2
Fc1ccc(CSc2nnc(-c3ccc4c(c3)OCCO4)o2)c(F)c1	38.7	29.6	30.3	2.44	41.7
Ic1ccccc1CSc1nnc(-c2ccc3c(c2)OCCO3)o1	7.21	12.2	18.9	1.83	20
O=c1[nH]cc(F)c(=O)[nH]1 [FLUOROURACIL]	–	95.2	100	–	110
